The record followed here is ChEMBL document CHEMBL2216753, “Novel 1,4-benzoxazine and 1,4-benzodioxine inhibitors of angiogenesis” (Eur J Med Chem, 2012).

The species named for data set [1] is Gallus gallus. Nature of the data set: Antiangiogenic activity in chicken embryo chorioallantoic membrane model assessed as degradation of immature existing blood vessels at 40 to 250 nmol/disc after 3 days. The data set is classed as functional, tissue-based.
A short description of data set [2]: Cytotoxicity against human HMEC1 cells at 100 uM after 3 days by coulter counter method. The data set is classed as cell-based. As to conditions: hmec-1, 72 h. Put shortly:
(§1)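 Cells seeded at 10,000 cells per cm2; after 16 h, fresh medium with test compound added. Cells trypsinized and counted with a Coulter counter on day 4 (BAEC, HeLa, MCF-7) or day 7 (HMEC-1). Cytotoxicity (cell death) was judged after 3 days in culture. HMEC-1 grown in EGM-2 with supplements and growth factors.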

Data set [3] in a line: Cytotoxicity against bovine BAEC cells at 100 uM after 3 days by coulter counter method. The data set is classed as cell-based, Bos taurus. As to conditions: cattle, 72 h. Put shortly:
as §1

Data set [4] concerns HeLa. Nature of the data set: Cytotoxicity against human HeLa cells at 100 uM after 3 days by coulter counter method. As to conditions: 72 h. The data set is classed as cell-based. In short, it runs like this: as §1
The test system of data set [5] is MCF7. Briefly: Cytotoxicity against human MCF7 cells at 100 uM after 3 days by coulter counter method. The data set is classed as cell-based. The conditions noted are these: mcf7, 72 h. Put shortly:
as §1

The nature of data set [6]: Cytotoxicity against human HMEC1 cells at 30 uM after 3 days by coulter counter method. The format is cell-based. The conditions noted are these: hmec-1, 72 h. Put shortly: as §1
A short description of data set [7]: Cytotoxicity against bovine BAEC cells at 30 uM after 3 days by coulter counter method. The data set is classed as cell-based, Bos taurus. The conditions noted are these: cattle, 72 h. Put shortly:
as §1

For data set [8], the system named is HeLa. Briefly: Cytotoxicity against human HeLa cells at 30 uM after 3 days by coulter counter method. The format is cell-based. The conditions noted are these: 72 h. In short, it runs like this: as §1
In data set [9] the test system is MCF7. Nature of the data set: Cytotoxicity against human MCF7 cells at 30 uM after 3 days by coulter counter method. The conditions noted are these: mcf7, 72 h. The format is cell-based. Put shortly:
as §1

Data set [10] deals with MAEC. Briefly: Antimigratory activity against mouse MAEC cell migration after 5 hrs by wound closure assay. The format is functional, cell-based. In short, it runs like this: (§2)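 Confluent MAEC monolayers wounded with a 1.0-mm wide micropipette tip, then incubated in fresh medium with test compound. Wounds photographed after 5 h and width calculated from digital images. Mean ± SD of 2–4 independent experiments; Student t test, p < 0.05 significant.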

Data set [11] deals with MAEC. Nature of the data set: (§3) Antimigratory activity against mouse MAEC cell migration at 30 uM after 5 hrs by wound closure assay. The data set is classed as functional. Put shortly:
as §2

Data set [12] in a line: Antimigratory activity against mouse MAEC cell migration at 10 uM after 5 hrs by wound closure assay. The format is functional. In short, it runs like this: as §2
Data set [13] in a line: Antimigratory activity against mouse MAEC cell migration at 3 uM after 5 hrs by wound closure assay. The format is functional. Put shortly: as §2
Data set [14] deals with HMEC-1. Briefly: Antiangiogenic activity in human HMEC1 cells assessed as inhibition of tube formation at 10 uM after 4 to 6 hrs by matrigel assay. The data set is classed as functional, cell-based. In short, it runs like this: (§4)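 HMEC-1 (60,000 cells) seeded on matrigel (10 mg/mL) after 30 min gelling at 37 °C, in DMEM containing test compound; after 4–6 h cells photographed and tubes scored 0 (none) to 3 (maximal, like untreated control). Mean ± SD of 2–4 independent experiments; Student t test, p < 0.05 significant.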

The species entered for data set [15] is Gallus gallus. Nature of the data set: Antiangiogenic activity in chicken embryo chorioallantoic membrane model at 250 nmol/disc after 3 days. The format is functional, tissue-based.
The species named for data set [16] is Gallus gallus. Nature of the data set: Antiangiogenic activity in chicken embryo chorioallantoic membrane model assessed as destruction of vessels with bleeding at 20 nmol/disc after 3 days. The format is functional, tissue-based.
Data set [17] in a line: Antiproliferative activity against human HMEC1 cells after 7 days by coulter counter method. The data set is classed as functional, cell-based. As to conditions: HMEC-1, 168 h.
Data set [18] concerns HeLa. Nature of the data set: Antiproliferative activity against human HeLa cells after 4 days by coulter counter method. The data set is classed as functional, cell-based. As to conditions: 96 h.
Data set [19] is described as follows: Antiproliferative activity against bovine BAEC cells after 4 days by coulter counter method. The data set is classed as functional, cell-based. The conditions noted are these: Bos taurus, 96 h.
The test system of data set [20] is HMEC-1. Briefly: Antiangiogenic activity in human HMEC1 cells assessed as inhibition of tube formation at 30 uM after 4 to 6 hrs by matrigel assay. The data set is classed as functional, cell-based. In short, it runs like this:
as §4

For data set [21], the system named is MCF7. Briefly: Antiproliferative activity against human MCF7 cells after 4 days by coulter counter method. The data set is classed as functional, cell-based. As to conditions: MCF7, 96 h.
A short description of data set [22]: as §3. The format is functional. Put shortly:
as §2

Data set [23] deals with HMEC-1. Nature of the data set: Antiangiogenic activity in human HMEC1 cells assessed as inhibition of tube formation after 4 to 6 hrs by matrigel assay. The data set is classed as functional, cell-based. In short, it runs like this:
as §4

The subject of data set [24] is HMEC-1. Nature of the data set: Antiangiogenic activity in human HMEC1 cells assessed as inhibition of tube formation at 100 uM after 4 to 6 hrs by matrigel assay. The data set is classed as functional, cell-based. Put shortly:
as §4

For the next data set, the target named is Prothrombin (Homo sapiens, UniProt P00734). Nature of the data set: Inhibition of thrombin.
The species named for data set [25] is Gallus gallus. Nature of the data set: Antiangiogenic activity in chicken embryo chorioallantoic membrane model assessed as inhibition of chorioallantoic membrane vascularization at 100 to 250 nmol/disc after 3 days. The data set is classed as functional, tissue-based.
Data set [26] is filed under the species Gallus gallus. Nature of the data set: Antiangiogenic activity in chicken embryo chorioallantoic membrane model assessed as inhibition of pre-existing mature vessel at 100 to 250 nmol/disc after 3 days. The data set is classed as functional, tissue-based.

Active and inactive are the calls of the source. No cut-off for these calls is given here.

With `CCOC(=O)CN(Cc1cc(F)cc(F)c1)c1ccc2c(c1)N(C)CC(C)(COc1ccc(C(=N)N)cc1)O2` (configuration not stated), the outcome in the data set listed under Gallus gallus [1] and in the data set listed under Gallus gallus [16] was Active. Further, the Activity result (in data set [2]; in data set [3]; in the data set on HeLa [4]; in the data set with MCF7 [5]; in [6]; in data set [7]) was “Toxic” each time. For the same compound, the Activity entry with HeLa [8] and with MCF7 [9] was “Toxic” each time. The inhibition entry in the data set on MAEC [10] was “Dose-dependent effect”. Moreover, the inhibition entry with MAEC [11], in the data set listed under Gallus gallus [15] and in the data set on HMEC-1 [20] was “Active” throughout. This compound also returned an inhibition at 10 µM in data set [12] of 50%. Besides, in data set [13], the inhibition at 3 µM is above 40%. The inhibition entry in the data set on HMEC-1 [14] is “inactive”. The IC50 in [17] was determined as 6.7 µM; in the data set with HeLa [18], 4.5 µM; in [19], 4 µM; in the data set with MCF7 [21], 4.5 µM.
`CCOC(=O)C(=O)N(Cc1ccccc1)c1ccc2c(c1)OC(C)(CO)CN2C` (configuration not stated): the Activity entry (in data set [2]; in [3]; with HeLa [4]; in the data set with MCF7 [5]) was “Toxic” in each case. The inhibition result in the data set with MAEC [10] was “Dose-dependent effect”. Besides, in data set [22], the inhibition at 30 µM is above 80%. The inhibition at 10 µM in data set [12] is above 40%. In addition, the inhibition result in the data set on HMEC-1 [14] is “inactive”. The inhibition result in the data set on HMEC-1 [23], with HMEC-1 [24] and in the data set on HMEC-1 [20] was “Active” throughout. For the same compound, the IC50 (in data set [17]; with HeLa [18]; in data set [19]; in the data set with MCF7 [21]) was above 100 µM each time.
Take `CCOC(=O)C(=O)N(Cc1ccccc1)c1ccc2c(c1)OC[C@H](COc1ccc(C(=N)N)cc1)O2`: the Activity result (in data set [2]; in [3]; in the data set with HeLa [4]; with MCF7 [5]) was “Non-toxic” throughout. The inhibition result in the data set listed under Gallus gallus [15] was “Active”. For the same compound, the inhibition constant (Ki) at Prothrombin amounted to 0.018 µM. Further, the IC50 in [17] turned out to be 24 µM; in the data set with HeLa [18], 19 µM; in data set [19], 12 µM; in the data set on MCF7 [21] it was 9.5 µM.
For the compound `CCOC(=O)C(=O)N(Cc1ccccc1)c1ccc2c(c1)OC(COc1ccc(C(=N)N)cc1)CO2` (configuration not stated), the Activity entry (in [2]; in data set [3]; with HeLa [4]; with MCF7 [5]) was “Non-toxic” each time. The inhibition result in the data set with MAEC [10] and with HMEC-1 [23] was “Dose-dependent effect” each time. For the same compound, the inhibition at 30 µM in data set [22] was above 80%. In [12], the inhibition at 10 µM was above 40%. Also, the inhibition result in the data set listed under Gallus gallus [15] and in the data set listed under Gallus gallus [25] was “Active” in each case. The compound also gave a Ki at Prothrombin of 0.178 µM. Also, the result in the data set listed under Gallus gallus [26] was inactive. The IC50 is 22 µM in data set [17], 8 µM with HeLa [18], 8.5 µM in data set [19] and 8.7 µM in the data set on MCF7 [21].

The inhibition is the drop in the measured response relative to a control, in per cent. A word on the IC50: it is the point on the concentration scale where inhibition reaches its midpoint. By Ki is commonly meant the equilibrium dissociation constant of an inhibitor or competing ligand from its target. Read a high Ki as lower affinity.
